Each structure is given as a SMILES string. Activity calls are given as the source filed them.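 The calls were made as follows, unless noted: active = viability at or below 30% in both replicate assays; inconclusive = viability at or below 30% in just one of the two assays; inactive = the rest.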

Test [1] can be described thus: Her2 expression decrease, cell viability multiplex – SKBR3 breast tumor cells, AlphaScreen, ATP viability, primary screen (AID 461;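 active = Her2 level under about 52% in both replicate screens, with viability over 70% of control, limit read from the data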;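 as to Her2 level: lower value means less Her2 protein in the cells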;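 as to viability: percent of carrier control wells set as 100% viability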). The settings on record: SKBR3 Her2 protein level, 18-24 h, measured here: SKBR3 viability, ATP luminescence, at 10 µM.
Test [2] concerns the target Receptor tyrosine-protein kinase erbB-2 (Homo sapiens) (UniProt P04626). The description is as above. To be noted: 18-24 h, at 10 µM, stronger effect = lower value.
The nature of test [3]: reduced viability of SK-BR-3 breast cancer cells – cell-based, 24 h, human, pilot screen (AID 572;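 active = viability at or below 10% of carrier control in both of two separate runs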;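 also: compound exposure lasted between 18 and 24 h rather than exactly 24 h; 100% = carrier-treated control wells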). The settings on record: SK-BR-3 viability, CellTiter-Glo luminescence, at 10 µM, stronger effect = lower value.
Test [4] is described as follows: HUVEC growth inhibition – cell-based, human, primary screen (AID 575).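 Also: 100% = median of untreated cell wells with 0.1% DMSO on each plate.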 To be noted: HUVEC proliferation, CellTiter-Glo luminescence, 72 h; at 10 µM; stronger effect = lower value. In a few lines: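 material = primary HUVEC, no more than 12 passages | input = 1250 cells per well | controls = vehicle and MePR control wells | measured by = CTG luminescence | times = 72 h compound incubation | format = collagen-coated 384-well format | read-out = % viability vs DMSO wells | doses = single 10 µM dose, 0.1% DMSO, from 5x medium stock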

Test [5] is described as follows: H69AR cell proliferation blockers – human, duplicate replicates, primary screen (AID 580;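 active = viability at or under a set limit in both replicates, limit being median viability minus 3 SD, cut at about 48% in these data, passing the limit was not always enough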;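 also: 100% = mean luminescence of untreated wells and 0% = no signal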). The settings on record: H69AR lung tumor cells viability, ATP luminescence, 72 h; at 10 µM; stronger effect = lower value.
Test [6] is described as follows: MRP1 drug-resistance reversers in H69AR cells – cell-based, doxorubicin co-treatment, pilot screen (AID 601;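 active = viability loss from added drug above about 55%, and viability with drug at most 40%, in both replicates, limit read from the data, passing the limit was not always enough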). To be noted: CellTiter-Glo, 72 h, at 10 µM; for differential viability (reversal): stronger effect = higher value.
The nature of test [7]: yeast transport mutant growth inhibition pilot in 384-well plates, post-Golgi transport modulator project (AID 636; in the data active = inhibition above about 31%). The settings on record: absorbance 615 nm, about 18 h, stronger effect = higher value.
The nature of test [8]: growth suppression of yeast trafficking mutant, preliminary HTS, modulators of trafficking downstream of Golgi apparatus project, 1536-format plate, OD 615 nm (AID 637; in the data active = inhibition above about 30%). To be noted: yeast transport mutant growth, absorbance 615 nm, 18 h; stronger effect = higher value.
[9] abbreviates: H69AR cells + 2 uM doxorubicin, measured here: viability with 2 uM doxorubicin, stronger effect = lower value.
Where [10] appears, read: H69AR cells, compound alone cytotoxicity.

Receptor tyrosine-protein kinase erbB-2 (Homo sapiens), sequence (P04626 whole entry, looked up): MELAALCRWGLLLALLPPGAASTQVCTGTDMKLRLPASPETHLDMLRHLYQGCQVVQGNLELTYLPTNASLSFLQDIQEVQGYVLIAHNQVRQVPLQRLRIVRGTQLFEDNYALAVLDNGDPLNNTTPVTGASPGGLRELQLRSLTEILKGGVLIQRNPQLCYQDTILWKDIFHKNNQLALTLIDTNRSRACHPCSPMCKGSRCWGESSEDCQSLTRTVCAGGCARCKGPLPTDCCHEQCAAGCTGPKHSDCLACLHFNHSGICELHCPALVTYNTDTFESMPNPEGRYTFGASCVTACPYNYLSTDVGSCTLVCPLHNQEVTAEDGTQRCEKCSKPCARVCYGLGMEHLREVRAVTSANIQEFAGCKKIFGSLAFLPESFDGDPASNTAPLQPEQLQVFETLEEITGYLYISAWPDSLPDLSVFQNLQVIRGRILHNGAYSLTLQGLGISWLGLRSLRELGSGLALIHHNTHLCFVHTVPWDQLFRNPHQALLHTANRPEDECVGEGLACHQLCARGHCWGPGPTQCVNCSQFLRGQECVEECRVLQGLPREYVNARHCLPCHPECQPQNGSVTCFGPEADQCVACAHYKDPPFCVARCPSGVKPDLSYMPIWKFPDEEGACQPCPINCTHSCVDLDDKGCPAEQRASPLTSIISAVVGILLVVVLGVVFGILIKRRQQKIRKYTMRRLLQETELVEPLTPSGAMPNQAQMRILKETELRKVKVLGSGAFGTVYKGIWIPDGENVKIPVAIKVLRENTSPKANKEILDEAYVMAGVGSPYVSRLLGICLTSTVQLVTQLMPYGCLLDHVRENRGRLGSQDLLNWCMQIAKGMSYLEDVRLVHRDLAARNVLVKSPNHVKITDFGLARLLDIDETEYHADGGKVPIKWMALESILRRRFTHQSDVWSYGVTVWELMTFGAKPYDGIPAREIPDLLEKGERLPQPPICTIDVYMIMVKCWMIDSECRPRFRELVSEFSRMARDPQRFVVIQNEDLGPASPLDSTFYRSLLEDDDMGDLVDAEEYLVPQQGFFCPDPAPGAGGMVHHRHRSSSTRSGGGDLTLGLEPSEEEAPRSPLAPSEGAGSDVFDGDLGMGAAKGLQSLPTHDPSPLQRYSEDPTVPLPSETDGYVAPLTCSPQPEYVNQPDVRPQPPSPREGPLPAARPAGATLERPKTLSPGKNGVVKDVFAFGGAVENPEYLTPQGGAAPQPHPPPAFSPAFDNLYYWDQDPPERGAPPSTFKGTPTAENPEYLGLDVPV

Turning to `Cc1ccc2[nH]c(=O)c(CN(CCCO)S(=O)(=O)c3c(C)ccc4nsnc34)cc2c1`, the viability in test [1] was 91%; in test [3] it was 91% (inactive); in test [4] it was 95.1% (inactive); in test [5], 96.8% (inactive); in test [6] (setting [9]), 92.8%; in test [6] (setting [10]) it was 96.8%. For the same molecule, the Her2 level in test [2] was 92.5% (inactive). The differential viability (reversal) in test [6] (H69AR cells + 2 uM doxorubicin) was 4.04% (inactive). The inhibition in test [7] was -1.18% (inactive); in test [8] it was -4.44% (inactive).
With `CCOC(=O)c1ccc(NC(=O)CSc2nnc(COc3ccccc3)n2C)cc1`, the viability in test [1] is 110%; in test [3], 110% (inactive); in test [4], 85.3% (inactive); in test [5] it was 107% (inactive); in test [6] (setting [9]) it was 98.1%; in test [6] (setting [10]), 107%. Besides, the Her2 level in test [2] was 113% (inactive). Also, the differential viability (reversal) in test [6] (H69AR cells + 2 uM doxorubicin) was 8.77% (inactive). Moreover, the inhibition in test [7] is -1.3% (inactive); in test [8], -9.67% (inactive).
Regarding `COc1ccc(CNC(=O)Cn2nc(C(F)(F)F)c3c2CCC3)cc1`, the viability in test [1] was 89.5%; in test [3], 89.5% (inactive); in test [4], 103% (inactive); in test [5] it was 99.5% (inactive); in test [6] (setting [9]), 87.6%; in test [6] (setting [10]), 99.5%. Further, in test [2], the Her2 level is 91.5% (inactive). Further, the differential viability (reversal) in test [6] (H69AR cells + 2 uM doxorubicin) was 11.9% (inactive). For the same molecule, the inhibition in test [7] is -6.13% (inactive); in test [8], 5.74% (inactive).
As to `COC(=O)c1cc2ccsc2n1CC(=O)N(C)c1ccccc1`, the viability in test [1] was 89.5%; in test [3] it was 89.5% (inactive); in test [4], 90.2% (inactive); in test [5], 84.2% (inactive); in test [6] (setting [9]), 84%; in test [6] (setting [10]) it was 84.2%. For the same molecule, the Her2 level in test [2] was 94.5% (inactive). The differential viability (reversal) in test [6] (H69AR cells + 2 uM doxorubicin) was 0.29% (inactive). The inhibition in test [7] is 0.26% (inactive); in test [8] it was -1.83% (inactive).
Regarding `Cn1c(=O)c2c(nc(NCC3CCCO3)n2C)n(C)c1=O` (stereo not given), the viability is 102% in test [1]; 102% (inactive) in test [3]; 105% (inactive) in test [4]; 103% (inactive) in test [5]; 95.5% in test [6] (setting [9]); 103% in test [6] (setting [10]). In test [2], the Her2 level is 104% (inactive). The differential viability (reversal) in test [6] (H69AR cells + 2 uM doxorubicin) was 7.24% (inactive). In addition, the inhibition in test [7] was -1.33% (inactive); in test [8], -3.11% (inactive).
Consider `C=CCNC(=O)CNS(=O)(=O)c1ccc(F)cc1`, for which the viability in test [1] is 87%; in test [3], 87% (inactive); in test [4] it was 92.5% (inactive); in test [5], 95.4% (inactive); in test [6] (setting [9]), 93.6%; in test [6] (setting [10]), 95.4%. Also, the Her2 level in test [2] was 95.5% (inactive). Further, in test [6] (H69AR cells + 2 uM doxorubicin), the differential viability (reversal) was 1.88% (inactive). Moreover, the inhibition in test [7] is -1.45% (inactive); in test [8], 0% (inactive).
As for `CCCc1cc(C(=O)Nc2ccccc2C(=O)OC)no1`, the viability is 89.5% in test [1]; 89.5% (inactive) in test [3]; 64.7% (inactive) in test [4]; 89.3% (inactive) in test [5]; 82% in test [6] (setting [9]); 89.3% in test [6] (setting [10]). Also, the Her2 level in test [2] is 109% (inactive). The differential viability (reversal) in test [6] (H69AR cells + 2 uM doxorubicin) is 7.36% (inactive). In addition, the inhibition in test [7] is 4.1% (inactive); in test [8], 14.5% (inactive).
In the case of `COc1cc2c(cc1OC)C(c1ccccc1O)N(C1CC(=O)N(c3ccccc3)C1=O)CC2` (stereo not given), the viability in test [1] is 113%; in test [3], 113% (inactive); in test [4], 97.7% (inactive); in test [5], 99.8% (inactive); in test [6] (setting [9]) it was 81.5%; in test [6] (setting [10]), 99.8%. The Her2 level in test [2] is 96.5% (inactive). For the same molecule, the differential viability (reversal) in test [6] (H69AR cells + 2 uM doxorubicin) is 18.3% (inactive). Also, the results for the inhibition in test [7] and in test [8] were -4.42% (inactive) and -5.08% (inactive), respectively.
On to `O=C(Cn1ccc2ccccc2c1=O)NCCC(=O)N1CCN(C2CCCCC2)CC1`, for which the viability in test [1] was 99.5%; in test [3], 99.5% (inactive); in test [4] it was 96.6% (inactive); in test [5] it was 104% (inactive); in test [6] (setting [9]), 81.7%; in test [6] (setting [10]), 104%. For the same molecule, the Her2 level in test [2] was 86.5% (inactive). Further, the differential viability (reversal) in test [6] (H69AR cells + 2 uM doxorubicin) is 22.2% (inactive). Further, the inhibition is -3.2% (inactive) in test [7] and 2.13% (inactive) in test [8].
Turning to `O=c1cc(C(F)F)oc2c1ccc1ccccc12`, the viability is 93.5% in test [1]; 93.5% (inactive) in test [3]; 74.8% (inactive) in test [4]; 81.7% (inactive) in test [5]; 91.6% in test [6] (setting [9]); 81.7% in test [6] (setting [10]). The Her2 level in test [2] was 98.5% (inactive). Moreover, the differential viability (reversal) in test [6] (H69AR cells + 2 uM doxorubicin) was -9.89% (inactive). Moreover, the inhibition is -0.91% (inactive) in test [7] and 2.33% (inactive) in test [8].
On to `CCc1cc2c(=O)c(-c3cscn3)coc2cc1O`, for which the viability in test [1] is 108%; in test [3], 108% (inactive); in test [4] it was 63.5% (inactive); in test [5] it was 88.8% (inactive); in test [6] (setting [9]), 102%; in test [6] (setting [10]), 88.8%. Moreover, the Her2 level in test [2] is 96% (inactive). The differential viability (reversal) in test [6] (H69AR cells + 2 uM doxorubicin) was -13% (inactive). Besides, the inhibition in test [7] is -1.32% (inactive); in test [8], 2.95% (inactive).
Regarding `CCn1c(C(=O)N2CCCC(C(=O)O)C2)cc2sccc21` (stereo not given), the viability was 103% in test [1]; 103% (inactive) in test [3]; 101% (inactive) in test [4]; 93.8% (inactive) in test [5]; 87.4% in test [6] (setting [9]); 93.8% in test [6] (setting [10]). Moreover, the Her2 level in test [2] is 98.5% (inactive). Further, in test [6] (H69AR cells + 2 uM doxorubicin), the differential viability (reversal) was 6.41% (inactive). In addition, the inhibition in test [7] is 0.53% (inactive); in test [8], -1.15% (inactive).
Turning to `CCOc1ccccc1C(=O)NCC(=O)OCC(=O)N1C(C)CCCC1C` (stereo not given), the viability in test [1] is 98.5%; in test [3], 98.5% (inactive); in test [4] it was 102% (inactive); in test [5], 103% (inactive); in test [6] (setting [9]), 93.4%; in test [6] (setting [10]), 103%. For the same molecule, the Her2 level in test [2] was 89% (inactive). Moreover, in test [6] (H69AR cells + 2 uM doxorubicin), the differential viability (reversal) is 9.78% (inactive). The inhibition in test [7] was -3.77% (inactive); in test [8], -3.02% (inactive).
For the molecule `COc1ccc(S(=O)(=O)NCc2ccc(C(=O)O)cc2)cc1`, the viability in test [1] is 102%; in test [3], 102% (inactive); in test [4], 107% (inactive); in test [5], 95.8% (inactive); in test [6] (setting [9]), 106%; in test [6] (setting [10]), 95.8%. Also, the Her2 level in test [2] is 99% (inactive). In test [6] (H69AR cells + 2 uM doxorubicin), the differential viability (reversal) was -10.6% (inactive). Moreover, the inhibition in test [7] was -3.77% (inactive); in test [8], -3.33% (inactive).
As to `CCOc1ccccc1N(C(=O)c1ccco1)C(C(=O)NC1CCCC1)c1cccnc1` (stereo not given), the viability was 84% in test [1]; 84% (inactive) in test [3]; 101% (inactive) in test [4]; 90.5% (inactive) in test [5]; 96.6% in test [6] (setting [9]); 90.5% in test [6] (setting [10]). The Her2 level in test [2] was 104% (inactive). The differential viability (reversal) in test [6] (H69AR cells + 2 uM doxorubicin) is -6.1% (inactive). The inhibition in test [7] was -1.78% (inactive); in test [8] it was -2.54% (inactive).

Source of the values: PubChem BioAssay.
